# M1 agonist = M1 muscarinic receptor agonists, primary screen, CHO-M1 cells, Fluo-4 calcium, agonist mode; Muscarinic acetylcholine receptor M1; Fluo-4 calcium fluorescence; stronger effect = higher value; B-score at 10 µM; 64,000 tested, 3% active; AID 626, 2007;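 active = fluorescence rise, raw or as B-score row- and column-corrected plate score, outside the 99.7% band of its plate's samples, either direction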
# D1 mod = D1 CRE-luciferase signal change, two-sided – cell-based, HEK293 D1, dopamine EC30, D1 allosteric modulator project, primary screen | D(1A) dopamine receptor (Homo sapiens), P21728 | dopamine EC30 potentiation; actives deviate in either direction | B-score at 10 µM | 58,000 tested, 5.9% active;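 active = luminescence count or its row- and column-corrected plate score outside the 99.7% band of the plate's sample wells, on either side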
# Target sequence (P21728 whole entry, looked up): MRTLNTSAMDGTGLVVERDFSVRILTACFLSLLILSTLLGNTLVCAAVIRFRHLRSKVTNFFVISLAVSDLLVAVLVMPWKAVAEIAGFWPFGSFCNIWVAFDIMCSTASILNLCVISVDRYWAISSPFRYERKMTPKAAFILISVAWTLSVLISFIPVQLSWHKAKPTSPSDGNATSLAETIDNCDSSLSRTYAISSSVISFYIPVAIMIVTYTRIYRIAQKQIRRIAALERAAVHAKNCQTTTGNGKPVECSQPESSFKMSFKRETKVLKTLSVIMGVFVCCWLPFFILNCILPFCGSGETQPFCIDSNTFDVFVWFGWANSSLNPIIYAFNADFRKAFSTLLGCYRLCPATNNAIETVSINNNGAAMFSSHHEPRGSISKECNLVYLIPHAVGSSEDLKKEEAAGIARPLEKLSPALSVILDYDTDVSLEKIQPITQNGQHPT
# M1 antag = antagonists of rat M1 muscarinic receptor; CHO-M1 cells, Fluo-4 calcium, ACh EC80 antagonist mode; stronger effect = lower value; B-score at 10 µM; Muscarinic acetylcholine receptor M1 (Rattus norvegicus), P08482; 64,000 tested, 3.4% active;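 active = calcium fluorescence response, raw or row-and-column corrected B-score, differing from the plate sample mean either way at a set confidence level, mostly lower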
# AP ELISA ortho = alternative complement pathway inhibitors, primary screen, biochemical, ELISA, human serum, orthogonally pooled compounds | LPS-coated ELISA, C3 deposition; tested in compound mixtures | inhibition, % at 5 µM | 62,000 tested, 0.08% active;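 active = inhibition above 30% in each of the two pooled mixtures holding the compound, so the lower value exceeds 30%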;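 also: 0% = serum in Mg-EGTA without compound and 100% = EDTA serum blank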
#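 Assay system: Human serum alternative complement pathway, C3 deposition on LPS-coated wells | Incubation: 1 h serum-compound exposure at 37 °C | Doses: 5 µM per compound in ten-compound mixtures | Read-out: Percent inhibition | Technique: ELISA with HRP anti-human C3 antibody, TMB substrate, absorbance 450 nm | Replication: Two pool placements per compound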
# mHtt clearance = clearance of mutant huntingtin inclusions, primary screen, imaging, HeLa Exon1htt(103Q)mCFP, confocal imaging; AID 853, 2007; inhibition, % at 1.5 µM; 47,000 tested, 0.42% active; aggregate imaging; zero = plate's median compound well;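 active = inhibition of aggregate fluorescence above about 70%, also judged a hit by eye on the cell image, limit read from the data, passing the limit was not always enough; inconclusive = no rule stated for this call; inactive = not judged a hit on image review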;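 also: cells exposed to compound for three days before fixation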
# D1 PAM confirm = D1 receptor positive allosteric modulators, retest, confirmation, cell-based, HEK293 D1, CRE-luciferase, duplicate. shares compounds with D1 mod. dopamine EC30 potentiation; stronger effect = higher value. luminescence at 10 µM. 2,200 tested, 88% active. AID 642, 2007;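 active = luminescence in either of two replicates above the same-plate mean plus 3 SD of the low-dose dopamine control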
# D1 ag no DA = D1 receptor agonism without dopamine, confirmation, mechanism study for D1 allosteric modulator project, cell-based, HEK293 D1, CRE-luciferase, secondary assay 1. luminescence at 10 µM. 1,900 tested, 0.8% active. luminescence, no dopamine; stronger effect = higher value. AID 646, 2007. shares compounds with D1 mod; in the data active = luminescence above about 3900
# Isoprot counter = counter-screen for D1 modulators: isoproterenol response in HEK293 cells; 2,200 tested, 63% active; HEK293 D1 CRE-luciferase, isoproterenol EC30 counter-screen; AID 647; calls only at 10 µM; shares compounds with D1 mod;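 active = luminescence in either replicate above plate mean of wells with a partly effective reference agonist dose plus 3 SD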;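 also: isoproterenol raises cAMP through native beta-adrenoceptor Gs so signal bypasses D1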
# Starred values were filed as active, the others as inactive; i = inactive; ? = inconclusive; . = no result given; + = active, no number. Shown are actives, neighbours in structure and some others; about 9% of the full set was active somewhere.
SMILES,M1 agonist,D1 mod,M1 antag,AP ELISA ortho,mHtt clearance,D1 PAM confirm,D1 ag no DA,Isoprot counter
O=C(Oc1ccc2ccc(=O)oc2c1)N1CCOCC1,-0.86,3.1*,-0.0094,24,-2,5096,1644,i
CNc1nc(C)c(C#N)c(-c2ccccc2)c1C(C)=O,0.19,5.8*,-0.0038,7,44,12136*,1680,i
COc1cc(C)c(S(=O)(=O)NCc2cccs2)cc1C,-0.39,0.19,0.31,15,9,.,.,.
CCOC(=O)NC(Nc1cc(C)ccn1)(C(F)(F)F)C(F)(F)F,-0.51,0.21,-0.0061,-2,-6,.,.,.
COc1ccc(CN(Cc2cccnc2)S(=O)(=O)c2ccc(-n3cnnn3)c(C)c2)cc1OC,-0.04,3.7*,-0.37,9,51,7956*,1480,i
CCOC(=O)C1=C(C)N=c2s/c(=C/c3ccco3)c(=O)n2C1c1cccc(OC)c1 (centres undefined),0.67,-0.6,0.034,13,-34,.,.,.
COc1ccc(-c2csc(NC(=O)c3cc(C)on3)c2C#N)cc1OC,-0.49,10*,0.43,16,38,17944*,1716,+
Cc1ccc(Nc2nnc(SCc3cc(=O)n4ccsc4n3)s2)c(C)c1,-1.5,2.6*,-0.28,13,.,6736*,1632,i
CC(C)CC1NC(=O)N(CC(=O)N2CCN(S(=O)(=O)c3ccccc3)CC2)C1=O (centres undefined),.,.,.,.,-48,.,.,.
CCCCc1nc2n[nH]c(N)c2c2c1CCCC2,-0.64,21*,0.79,-2,?,20280*,1464,+
COc1ccc(C(NC(N)=O)c2ccccc2)cc1 (centres undefined),0.027,-0.037,0.011,17,.,.,.,.
CCN=C1SC(CC(=O)Nc2ccccc2OCC)C(=O)N1CC (centres undefined),0.19,2.7*,-0.69,-3,.,9772*,1564,i
CCN(CCCNC(=O)CCNC(=O)Cn1cnc2ccccc2c1=O)c1ccccc1,-0.25,-0.062,-0.16,19,48,.,.,.
O=c1ccn(Cc2ccccc2)c(=O)n1Cc1ccccc1,-0.35,2.9*,0.45,5,.,12736*,1644,+
Cc1noc(C)c1CSCC(=O)OCC(=O)NC1CCCCC1,0.56,0.0055,0.81,9,.,.,.,.
Cc1ccc2c(c1)NC(=O)C(CC(=O)NCCCN1CCCCC1)O2 (centres undefined),0.36,0.34,-0.18,13,34,.,.,.
Cc1nc(SCC#N)c2c(C)c(C)sc2n1,0.28,5.8*,-0.92,3,-8,13352*,1616,+
O=C(Cn1nc(-c2ccccc2)ccc1=O)NCC1CCCO1 (centres undefined),.,.,.,.,-19,.,.,.
CNC[C@H](O)c1cccc(O)c1,0.44,17*,-0.5,-10,.,11024*,5672*,+
CCOc1ccc(OCC)c2sc(C)nc12,0.12,11*,0.56,7,11,20256*,1572,+
CCCC(=O)Nc1cc2c(cc1C(=O)c1ccccc1)OCCO2,0.2,6.3*,-0.094,25,14,13204*,1668,+
CCCCCSc1nnc2c(n1)OC(c1cccn1C)N(C(C)=O)c1ccccc1-2 (centres undefined),0.59,2.7*,-1.2,3,16,5252,1472,i
COCCn1c(C)c(C(=O)O)sc1=S,0.47,0.28,0.44,1,.,.,.,.
COc1ccc(CSc2n[nH]c(C)n2)cc1Br,0.16,6.5*,0.62,5,.,10580*,.,+
Cc1c(NC(=O)CN2C(=O)c3ccccc3C2=O)c(=O)n(-c2ccccc2)n1C,-1.4,3.7*,0.29,20,.,4240,1472,i
SMILES,M1 agonist,D1 mod,M1 antag,AP ELISA ortho,mHtt clearance,D1 PAM confirm,D1 ag no DA,Isoprot counter
CCCn1c(=NC(=O)c2ccco2)c(C(=O)OCC)cc2c(=O)n3ccccc3nc21,0.81,6.1*,-1.1,-9,-97,16752*,1572,i
CCc1cc2c(=O)n(CC)c(SC(C)C(=O)Nc3c(C)n(C)n(-c4ccccc4)c3=O)nc2s1 (centres undefined),.,.,.,.,40,.,.,.
O=C(c1ccc2c(=O)n(C3CCCC3)c(=S)[nH]c2c1)N1CCN(C2CCCCC2)CC1,0.26,0.5,-0.059,14,-41,.,.,.
Cc1oc2cc3c(C(=O)N4CCN(c5ccccc5)CC4)c(C)oc3cc2c1C(=O)N1CCN(c2ccccc2)CC1,.,.,.,.,1,.,.,.
O=C1CNC(=O)/C1=C/c1ccc(O)cc1,.,.,.,.,5,.,.,.
CCn1c(SCC(=O)Nc2cc3oc4ccccc4c3cc2OC)nnc1-c1cccs1,.,1.1,.,-16,.,.,.,.
C/C(Cl)=C\Cn1c(N2CCCC2)nc2c1c(=O)[nH]c(=O)n2C,-0.29,11*,0.26,9,10,16008*,2192,+
N#Cc1c(N)oc(-c2ccc3c(c2)OCO3)c1-c1ccc2c(c1)OCO2,-0.33,4.5*,0.92,8,.,26576*,1760,+
N#Cc1cc2c(nc1SCc1cccnc1)CCCC2,-0.1,9.6*,-0.63,4,.,12820*,1552,+
Cc1cnn(-c2nc(-c3cccs3)cc(C(F)(F)F)n2)c1,.,15*,.,14,.,14404*,.,+
O=C(NCCCCc1ccccc1)C12CN(Cc3ccccc3)CC1C(c1ccc([N+](=O)[O-])cc1)=NO2 (centres undefined),.,.,.,.,-44,.,.,.
COc1ccc(N2CCN(S(=O)(=O)c3cccs3)CC2)cc1,-0.44,5*,0.63,5,-19,9608*,1628,i
CCOc1cc(C(=O)Nc2ccc3c(c2)OCO3)ccc1OC(F)F,-0.65,7.6*,-0.31,7,.,13356*,1552,+
CCCCC(=O)Nc1ccc(C(=O)N2CCN(C)CC2)cc1,-0.63,-0.72,0.011,15,-70,.,.,.
Cc1ccc(-c2cc(-c3ccc4c(c3)OCO4)c(C#N)c(N)n2)o1,-0.094,5.9*,0.25,-4,-14,8720*,1720,i
N#Cc1nc(N2CCOCC2)nc(N2CCOCC2)n1,0.05,5.1*,-0.24,5,-10,12340*,1704,+
Clc1ccc(C2=Nn3c(nnc3-c3n[nH]c4c3CCC4)SC2)cc1Cl,-0.082,9.4*,-0.58,13,-34,6068*,1632,+
Nc1c(C(=O)c2ccc(F)cc2)oc2ccccc12,0.065,11*,0.018,.,-34,24288*,1764,+
COC(=O)c1cc(CN2CCN(c3ccccc3C)CC2)ccc1O,.,.,.,.,-58,.,.,.
